Laboratory results published in ChEMBL document CHEMBL2440113, “Synthesis, radiofluorination, and in vivo evaluation of novel fluorinated and iodinated radiotracers for PET imaging and targeted radionuclide therapy of melanoma” (J Med Chem, 2013).

How the values were obtained:
Heart [1] = assay: Biodistribution in heart of C57BL/6J mouse harboring mouse B16-Bl6 cells at 9 to 12 MBq, iv after 3 hrs by PET analysis; assay type: ADME, organism-based; conditions: in vivo
Outline: (§1)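 Ex vivo dissection in B16Bl6-bearing C57BL/6J mice (3x10⁵ cells s.c. right shoulder), done at day 10 or 14 after implantation. The ¹⁸F tracer was given i.v. at 9-12 MBq. Mice were killed by CO₂ at 1, 2 or 3 h. Tumor, organs and tissues were excised, weighed and gamma-counted, then decay-corrected and expressed as %ID/g. n=3-6 per group; mean ± SD.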

Kidney [2] = assay: Biodistribution in kidney of C57BL/6J mouse harboring mouse B16-Bl6 cells at 9 to 12 MBq, iv after 3 hrs by PET analysis; assay type: ADME, organism-based; conditions: in vivo; outline: as §1
Stomach = assay: Biodistribution in stomach of C57BL/6J mouse harboring mouse B16-Bl6 cells at 9 to 12 MBq, iv after 3 hrs by PET analysis; assay type: ADME, organism-based; conditions: in vivo
Outline: (§2)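 Ex vivo biodistribution. C57BL/6J mice bearing subcutaneous B16Bl6 tumours (3x10⁵ cells, shoulder), day 10 or 14, received [18F]tracer iv (9-12 MBq). They were killed by CO₂ at 1, 2 or 3 h. Tumours and organs were excised, weighed and gamma-counted. Results are decay-corrected % ID/g; ratios are tumour over tissue. n=3-6 per group; mean ± SD.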

Blood = assay: Biodistribution in blood of C57BL/6J mouse harboring mouse B16-Bl6 cells at 9 to 12 MBq, iv after 3 hrs by PET analysis; assay type: ADME, organism-based; conditions: in vivo; outline: as §1
Bone [3] = assay: Biodistribution in bones of C57BL/6J mouse harboring mouse B16-Bl6 cells at 9 to 12 MBq, iv after 3 hrs by PET analysis; assay type: ADME, organism-based, Bone element; conditions: in vivo; outline: as §1
Muscle tissue [4] = assay: Biodistribution in muscle of C57BL/6J mouse harboring mouse B16-Bl6 cells at 9 to 12 MBq, iv after 3 hrs by PET analysis; assay type: ADME, organism-based; conditions: in vivo; outline: as §1
Brain [5] = assay: Biodistribution in brain of C57BL/6J mouse harboring mouse B16-Bl6 cells at 9 to 12 MBq, iv after 2 hrs by PET analysis; assay type: ADME, organism-based; conditions: in vivo; outline: as §1
Heart [6] = assay: Biodistribution in heart of C57BL/6J mouse harboring mouse B16-Bl6 cells at 9 to 12 MBq, iv after 2 hrs by PET analysis; assay type: ADME, organism-based; conditions: in vivo; outline: as §1
Pancreas [7] = assay: Biodistribution in pancreas of C57BL/6J mouse harboring mouse B16-Bl6 cells at 9 to 12 MBq, iv after 2 hrs by PET analysis; assay type: ADME, organism-based; conditions: in vivo; outline: as §1
Spleen = assay: Biodistribution in spleen of C57BL/6J mouse harboring mouse B16-Bl6 cells at 9 to 12 MBq, iv after 2 hrs by PET analysis; assay type: ADME, organism-based; conditions: in vivo; outline: as §1
Kidney [8] = assay: Biodistribution in kidney of C57BL/6J mouse harboring mouse B16-Bl6 cells at 9 to 12 MBq, iv after 2 hrs by PET analysis; assay type: ADME, organism-based; conditions: in vivo; outline: as §1
Mus musculus [9] = assay: Biodistribution in cecum of C57BL/6J mouse harboring mouse B16-Bl6 cells at 9 to 12 MBq, iv after 2 hrs by PET analysis; assay type: ADME, organism-based, Caecum; conditions: in vivo; outline: as §1
Mus musculus [10] = assay: Biodistribution in small intestine of C57BL/6J mouse harboring mouse B16-Bl6 cells at 9 to 12 MBq, iv after 2 hrs by PET analysis; assay type: ADME, organism-based; conditions: in vivo; outline: as §1
Liver [11] = assay: Biodistribution in liver of C57BL/6J mouse harboring mouse B16-Bl6 cells at 9 to 12 MBq, iv after 2 hrs by PET analysis; assay type: ADME, organism-based; conditions: in vivo; outline: as §1
Zone of skin = assay: Biodistribution in skin of C57BL/6J mouse harboring mouse B16-Bl6 cells at 9 to 12 MBq, iv after 2 hrs by PET analysis; assay type: ADME, organism-based; conditions: in vivo; outline: as §1
Nucleic Acid [12] = assay: Ratio of drug level in tumor to bone in C57BL/6J mouse harboring mouse B16-Bl6 cells at 9 to 12 MBq, iv after 1 hr by PET analysis; assay type: ADME, organism-based; conditions: in vivo; outline: as §2
[13] = Ratio of drug level in tumor to blood in C57BL/6J mouse harboring mouse B16-Bl6 cells at 9 to 12 MBq, iv after 1 hr by PET analysis; assay type: ADME, organism-based; outline: as §2
Brain [14] = assay: Biodistribution in brain of C57BL/6J mouse harboring mouse B16-Bl6 cells at 9 to 12 MBq, iv after 1 hr by PET analysis; assay type: ADME, organism-based; conditions: in vivo; outline: as §1
Nucleic Acid [15] = assay: Ratio of drug level in tumor to muscle in C57BL/6J mouse harboring mouse B16-Bl6 cells at 9 to 12 MBq, iv after 1 hr by PET analysis; assay type: ADME, organism-based; conditions: in vivo; outline: as §2
Pancreas [16] = assay: Biodistribution in pancreas of C57BL/6J mouse harboring mouse B16-Bl6 cells at 9 to 12 MBq, iv after 1 hr by PET analysis; assay type: ADME, organism-based; conditions: in vivo; outline: as §1
Kidney [17] = assay: Biodistribution in kidney of C57BL/6J mouse harboring mouse B16-Bl6 cells at 9 to 12 MBq, iv after 1 hr by PET analysis; assay type: ADME, organism-based; conditions: in vivo; outline: as §1
Mus musculus [18] = assay: Biodistribution in colon and feces of C57BL/6J mouse harboring mouse B16-Bl6 cells at 9 to 12 MBq, iv after 1 hr by PET analysis; assay type: ADME, organism-based; conditions: in vivo; outline: as §1
Liver [19] = assay: Biodistribution in liver of C57BL/6J mouse harboring mouse B16-Bl6 cells at 9 to 12 MBq, iv after 1 hr by PET analysis; assay type: ADME, organism-based; conditions: in vivo; outline: as §1
Mus musculus [20] = assay: Biodistribution in eyes of C57BL/6J mouse harboring mouse B16-Bl6 cells at 9 to 12 MBq, iv after 1 hr by PET analysis; assay type: ADME, organism-based, Eye; conditions: in vivo; outline: as §1
Bone [21] = assay: Biodistribution in bones of C57BL/6J mouse harboring mouse B16-Bl6 cells at 9 to 12 MBq, iv after 1 hr by PET analysis; assay type: ADME, organism-based, Bone element; conditions: in vivo; outline: as §1
Mus musculus [22] = assay: Biodistribution in tumor of C57BL/6J mouse harboring mouse B16-Bl6 cells at 9 to 12 MBq, iv after 1 hr by PET analysis; assay type: ADME, organism-based, Neoplasm; conditions: in vivo; outline: as §2
Muscle tissue [23] = assay: Biodistribution in muscle of C57BL/6J mouse harboring mouse B16-Bl6 cells at 8 to 12 MBq, iv after 1 hr by PET analysis; assay type: ADME, organism-based; conditions: in vivo
Outline: (§3)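 C57BL/6J mice were inoculated s.c. on the right shoulder with 3x10⁵ B16Bl6 cells in PBS under isoflurane, and imaged at day 10 or 14 (tumor volume 431.8 ± 154.3 mm³). The ¹⁸F tracer was given i.v. via tail vein, 8-12 MBq (methods: 9-12 MBq/0.15 mL). Under ketamine/xylazine i.p., a 25-min whole-body static PET scan ran at 1 h. ROI %ID/g = counts/g/min ÷ injected dose. n=2-8; mean ± SD.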

Mus musculus [24] = assay: Biodistribution in eye of C57BL/6J mouse harboring mouse B16-Bl6 cells at 8 to 12 MBq, iv after 1 hr by PET analysis; assay type: ADME, organism-based; conditions: in vivo; outline: as §3
Mus musculus [25] = assay: Biodistribution in tumor of C57BL/6J mouse harboring mouse B16-Bl6 cells at 8 to 12 MBq, iv after 1 hr by PET analysis; assay type: ADME, organism-based, Neoplasm; conditions: in vivo
Outline: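 Static whole-body PET at 1 h after tail-vein injection of [18F]tracer (9-12 MBq/0.15 mL) in C57BL/6J mice carrying subcutaneous B16Bl6 shoulder tumours (3x10⁵ cells), imaged day 10 or 14. Mice under ketamine/xylazine ip. 25 min acquisition, OSEM reconstruction. ROI % ID/g = counts/g/min ÷ injected dose; ratios = tumour % ID/g ÷ organ % ID/g. n=2-8; mean ± SD.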

| Drug uptake (Heart [1]) [% ID/g] | Drug uptake (Kidney [2]) [% ID/g] | Drug uptake (Stomach) [% ID/g] | Drug uptake (Blood) [% ID/g] | Drug uptake (Bone [3]) [% ID/g] | Drug uptake (Muscle tissue [4]) [% ID/g] | Drug uptake (Brain [5]) [% ID/g] | Drug uptake (Heart [6]) [% ID/g] | Drug uptake (Pancreas [7]) [% ID/g] | Drug uptake (Spleen) [% ID/g] | Drug uptake (Kidney [8]) [% ID/g] | Drug uptake (Mus musculus [9]) [% ID/g] | Drug uptake (Mus musculus [10]) [% ID/g] | Drug uptake (Liver [11]) [% ID/g] | Drug uptake (Zone of skin) [% ID/g] | Ratio (Nucleic Acid [12]) | Kp at 1 h [13] | Drug uptake (Brain [14]) [% ID/g] | Ratio (Nucleic Acid [15]) | Drug uptake (Pancreas [16]) [% ID/g] | SMILES | other results |
| --- | --- | --- | --- | --- | --- | --- | --- | --- | --- | --- | --- | --- | --- | --- | --- | --- | --- | --- | --- | --- | --- |
| 3 | 2.6 | 5.39 | 0.99 | 3.61 | 1.11 | 1.03 | 1.7 | 1.56 | 2.38 | 3.52 | 12.1 | 19.51 | 2.31 | 0.94 | 5.35 | 8.29 | 1.03 | 9.48 | 2.63 | CCN(CCNC(=O)c1cnc2cc(I)ccc2n1)CCOCCOCCOCCOCCOCCOCCOCC[18F] | Drug uptake (Kidney [17]): 3.6 % ID/g; Drug uptake (Mus musculus [18]): 7.39 % ID/g; Drug uptake (Liver [19]): 2.02 % ID/g; Drug uptake (Mus musculus [20]): 12.24 % ID/g; Drug uptake (Bone [21]): 1.82 % ID/g; Drug uptake (Mus musculus [22]): 9.81 % ID/g; Drug uptake (Muscle tissue [23]): 1.01 % ID/g; Drug uptake (Mus musculus [24]): 5.53 % ID/g; Drug uptake (Mus musculus [25]): 6.63 % ID/g |
| 2.32 | 2.19 | 2.81 | 0.8 | 3.27 | 0.81 | 1.39 | 2.14 | 1.33 | 2.88 | 2.18 | 8.94 | 4.28 | 1.88 | 1.51 | 10.11 | 10.2 | 1.82 | 12.12 | 2.09 | CCN(CCNC(=O)c1cnc2cc(I)ccc2n1)CCOCCOCCOCC[18F] | Drug uptake (Kidney [17]): 3.46 % ID/g; Drug uptake (Mus musculus [18]): 7.17 % ID/g; Drug uptake (Liver [19]): 2.56 % ID/g; Drug uptake (Mus musculus [20]): 18.36 % ID/g; Drug uptake (Bone [21]): 1.4 % ID/g; Drug uptake (Mus musculus [22]): 14.05 % ID/g; Drug uptake (Muscle tissue [23]): 1.37 % ID/g; Drug uptake (Mus musculus [24]): 10.5 % ID/g; Drug uptake (Mus musculus [25]): 14.33 % ID/g |
